Results reported in ChEMBL document CHEMBL1142866, “Synthesis and preliminary evaluation of 18F- or 11C-labeled bicyclic nucleoside analogues as potential probes for imaging varicella-zoster virus thymidine kinase gene expression using positron emission tomography” (J Med Chem, 2007).
pIC50: −log10 of the molar value. Active and inactive are the calls of the source. The calls are words filed in the database; no cut-off is given here.

Experiments:
[1] = system: OST; assay: Cytotoxicity against OST cells expressing VZV TK; format: cell-based; settings: human
Summary of the method: (§1)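 OST TK- control cells and OST TK- cells expressing HSV-1 TK or VZV TK were cultured 5 days with graded compound concentrations. Cells were then trypsinized and counted on a Coulter counter. CC50 is the concentration in µM that reduces cell number by 50%.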

[2] = biological target: T1, Thymidine kinase (Human alphaherpesvirus 1, UniProt Q9QNF7); assay: Inhibition of recombinant HSV-1 TK assessed as [CH3-H3]dThd phosphorylation
T1 sequence (Q9QNF7 whole entry): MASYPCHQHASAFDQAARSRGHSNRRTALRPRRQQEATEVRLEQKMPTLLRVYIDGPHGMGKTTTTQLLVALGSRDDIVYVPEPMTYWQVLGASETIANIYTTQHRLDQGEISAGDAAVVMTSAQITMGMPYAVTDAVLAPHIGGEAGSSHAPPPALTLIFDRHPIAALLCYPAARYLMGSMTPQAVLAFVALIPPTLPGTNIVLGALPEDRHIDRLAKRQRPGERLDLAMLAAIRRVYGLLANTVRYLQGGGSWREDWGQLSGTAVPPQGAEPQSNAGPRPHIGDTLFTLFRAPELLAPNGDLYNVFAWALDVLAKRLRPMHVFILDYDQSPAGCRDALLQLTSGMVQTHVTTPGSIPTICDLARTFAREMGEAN
Summary of the method: (§2)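 Purified recombinant VZV TK (7.75 ng), HSV-1 TK (226 ng) or cytosolic TK-1 (455 ng). Buffer: 50 mM Tris-HCl pH 8.0, 2.5 mM MgCl2, 10 mM DTT, 2.5 mM ATP, 1.0 mg/mL BSA, 10 mM NaF, 1 µM [CH3-3H]dThd final. Incubated 30 min at 37 °C (linear range) with graded compound concentrations. Product caught on DE-81 disks, washed, scintillation-counted. IC50 is 50% inhibition of dThd phosphorylation.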

[3] = Inhibition of recombinant VZV TK assessed as [CH3-H3]dThd phosphorylation; set-up: species or system Human alphaherpesvirus 3; summary of the method: as §2
[4] = biological target: T2, Thymidine kinase, cytosolic (Homo sapiens, UniProt P04183); assay: Inhibition of recombinant cytosolic TK-1 assessed as [CH3-H3]dThd phosphorylation; summary of the method: as §2
T2 sequence (P04183 whole entry): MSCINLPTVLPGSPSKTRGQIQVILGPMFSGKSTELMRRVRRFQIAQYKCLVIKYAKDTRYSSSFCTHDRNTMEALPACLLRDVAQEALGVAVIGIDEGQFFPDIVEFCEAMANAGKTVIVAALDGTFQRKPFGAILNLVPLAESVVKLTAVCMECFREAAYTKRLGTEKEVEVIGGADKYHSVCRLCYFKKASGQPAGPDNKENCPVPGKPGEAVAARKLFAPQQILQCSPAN

[5] = system: OST; assay: Cytotoxicity against OST cells expressing HSV1 TK; format: cell-based; settings: human; summary of the method: as §1
[6] = system: OST; assay: Cytostatic activity against OST TK-/HSV1 TK+ cells at 1.8 uM; format: functional, cell-based; settings: Homo sapiens, tested as the 18F-labelled form; summary of the method: as §1
[7] = Biodistribution in spleen/pancreas of NMRI mouse after 2 mins; format: ADME, organism-based; settings: in vivo
Summary of the method: (§3)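 Male NMRI mice (30-40 g) under ketamine/xylazine i.p. anesthesia received 0.1 mL of HPLC-purified 18F tracer (0.1 mCi/mL) or 11C tracer (1 mCi/mL) in water for injection via tail vein. Killed by decapitation at 2 or 60 min (n = 3 per time). Blood, organs and carcass weighed and gamma-counted. %ID = organ cpm/total cpm recovered. Blood mass taken as 7% of body mass. Mean ± SD.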

[8] = Biodistribution in spleen/pancreas of NMRI mouse assessed as standard uptake value after 60 mins; format: ADME, organism-based; settings: in vivo, 1 h
[9] = system: Brain; assay: Biodistribution in brain of NMRI mouse assessed as standard uptake value after 2 mins; format: ADME, organism-based; settings: in vivo
[10] = Biodistribution in spleen/pancreas of NMRI mouse after 60 mins; format: ADME, organism-based; settings: in vivo, 1 h; summary of the method: as §3
[11] = system: Lung; assay: Biodistribution in lung of NMRI mouse assessed as standard uptake value after 2 mins; format: ADME, organism-based; settings: in vivo
[12] = Biodistribution in carcass of NMRI mouse after 2 mins; format: ADME, organism-based; settings: in vivo; summary of the method: as §3
[13] = system: Blood; assay: Biodistribution in blood of NMRI mouse assessed as standard uptake value after 2 mins; format: ADME, organism-based; settings: in vivo
[14] = system: Brain; assay: Biodistribution in brain of NMRI mouse after 60 mins; format: ADME, organism-based; settings: in vivo, 1 h; summary of the method: as §3
[15] = Partition coefficient, log P at pH 7.4; format: physicochemical; settings: octanol/water
Summary of the method: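 HPLC-purified radiotracer partitioned between 1-octanol and 0.025 M phosphate buffer pH 7.4. Vortexed 2 min at room temperature, centrifuged 5 min, aliquots of both phases gamma-counted. P = octanol cpm/buffer cpm after density and mass correction; n = 6.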

[16] = system: Liver; assay: Biodistribution in liver of NMRI mouse after 60 mins; format: ADME, organism-based; settings: in vivo, 1 h; summary of the method: as §3
[17] = Drug uptake in human 293T cells transduced with LacZ gene after 3 hrs; format: ADME, cell-based; settings: hek-293t
Summary of the method: (§4)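 Lentivirally transduced 293T cells (VZV-tk or LacZ control) plated in triplicate at 200 000 cells/well. After 24 h, 0.25 mL fresh medium with 5 µCi of the 18F tracer (3 h) or 30 µCi of the 11C tracer (1 h) added; 37 °C, 5% CO2. Cells washed thrice with ice-cold PBS, lysed, gamma-counted. Uptake given as % total radioactivity per mg protein (Bio-Rad assay); n = 3, unpaired two-sided t-test.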

[18] = system: Heart; assay: Biodistribution in heart of NMRI mouse after 60 mins; format: ADME, organism-based; settings: in vivo, 1 h; summary of the method: as §3
[19] = system: Kidney; assay: Biodistribution in kidney of NMRI mouse after 60 mins; format: ADME, organism-based; settings: in vivo, 1 h; summary of the method: as §3
[20] = system: Heart; assay: Biodistribution in heart of NMRI mouse assessed as standard uptake value after 60 mins; format: ADME, organism-based; settings: in vivo, 1 h
[21] = Biodistribution in urine of NMRI mouse after 60 mins; format: ADME, organism-based; settings: in vivo, 1 h; summary of the method: as §3
[22] = system: Kidney; assay: Biodistribution in kidney of NMRI mouse assessed as standard uptake value after 2 mins; format: ADME, organism-based; settings: in vivo
[23] = system: Lung; assay: Biodistribution in lung of NMRI mouse after 2 mins; format: ADME, organism-based; settings: in vivo; summary of the method: as §3
[24] = system: Lung; assay: Biodistribution in lung of NMRI mouse assessed as standard uptake value after 60 mins; format: ADME, organism-based; settings: in vivo, 1 h
[25] = Biodistribution in urine of NMRI mouse after 2 mins; format: ADME, organism-based; settings: in vivo; summary of the method: as §3
[26] = system: Intestine; assay: Biodistribution in intestine of NMRI mouse after 60 mins; format: ADME, organism-based; settings: in vivo, 1 h; summary of the method: as §3
[27] = Ratio of drug uptake in LV-VZVTK-1-P transduced cells to LV-LacZ-I-P transduced 293T cells after 3 hrs; format: ADME, cell-based; settings: human
Summary of the method: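 Lentivirally transduced human embryonic kidney 293T cells (VZV-tk vs LacZ control), plated in triplicate at 200 000 cells/well. After 24 h, fresh medium with HPLC-purified [18F] tracer (5 µCi/well), 3 h at 37 °C, 5% CO2. Cells washed three times with ice-cold PBS and lysed. Lysate counted in a gamma counter. Uptake given as % total radioactivity per mg protein (Bio-Rad assay). Ratio is VZV-tk/LacZ; n=3, unpaired Student t-test.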

[28] = system: Blood; assay: Biodistribution in blood of NMRI mouse after 2 mins; format: ADME, organism-based; settings: in vivo; summary of the method: as §3
[29] = system: Liver; assay: Biodistribution in liver of NMRI mouse after 2 mins; format: ADME, organism-based; settings: in vivo; summary of the method: as §3
[30] = system: Heart; assay: Biodistribution in heart of NMRI mouse after 2 mins; format: ADME, organism-based; settings: in vivo; summary of the method: as §3
[31] = Biodistribution in carcass of NMRI mouse after 60 mins; format: ADME, organism-based; settings: in vivo, 1 h; summary of the method: as §3
[32] = Biodistribution in spleen/pancreas of NMRI mouse assessed as standard uptake value after 2 mins; format: ADME, organism-based; settings: in vivo
[33] = system: Brain; assay: Biodistribution in brain of NMRI mouse after 2 mins; format: ADME, organism-based; settings: in vivo; summary of the method: as §3
[34] = system: Intestine; assay: Biodistribution in intestine of NMRI mouse after 2 mins; format: ADME, organism-based; settings: in vivo; summary of the method: as §3
[35] = system: Blood; assay: Biodistribution in blood of NMRI mouse after 60 mins; format: ADME, organism-based; settings: in vivo, 1 h; summary of the method: as §3
[36] = system: Heart; assay: Biodistribution in heart of NMRI mouse assessed as standard uptake value after 2 mins; format: ADME, organism-based; settings: in vivo
[37] = system: Liver; assay: Biodistribution in liver of NMRI mouse assessed as standard uptake value after 2 mins; format: ADME, organism-based; settings: in vivo
[38] = system: Brain; assay: Biodistribution in brain of NMRI mouse assessed as standard uptake value after 60 mins; format: ADME, organism-based; settings: in vivo, 1 h
[39] = Drug uptake in human 293T cells transduced with VZV-tk gene after 3 hrs; format: ADME, cell-based; settings: hek-293t; summary of the method: as §4
[40] = system: Liver; assay: Biodistribution in liver of NMRI mouse assessed as standard uptake value after 60 mins; format: ADME, organism-based; settings: in vivo, 1 h
[41] = system: Kidney; assay: Biodistribution in kidney of NMRI mouse after 2 mins; format: ADME, organism-based; settings: in vivo; summary of the method: as §3
[42] = system: Blood; assay: Biodistribution in blood of NMRI mouse assessed as standard uptake value after 60 mins; format: ADME, organism-based; settings: in vivo, 1 h
[43] = system: Kidney; assay: Biodistribution in kidney of NMRI mouse assessed as standard uptake value after 60 mins; format: ADME, organism-based; settings: in vivo, 1 h
[44] = system: Lung; assay: Biodistribution in lung of NMRI mouse after 60 mins; format: ADME, organism-based; settings: in vivo, 1 h; summary of the method: as §3

O=c1nc2oc(-c3cccc(O)c3)cc2cn1[C@H]1C[C@H](O)[C@@H](CO)O1
Activity [1]: Not Active | pIC50 [2]: < 3.30 | pIC50 [3]: 5.59 | pIC50 [4]: < 3.30 | Activity [5]: Not Active

Nc1nc2c(ncn2CCC(CO)CO)c(=O)[nH]1 [PENCICLOVIR]
pIC50 [2]: 4.96

O=c1nc2oc(-c3ccccc3F)cc2cn1C1C[C@H](O)[C@@H](CO)O1 (some centres undefined)
pIC50 [2]: < 3.30 | pIC50 [3]: 6.55 | pIC50 [4]: < 3.30

Nc1nc(=O)c2ncn(CCC(CO)CF)c2[nH]1 (centres undefined)
pIC50 [3]: < 4.30 | Activity [6]: Active

O=c1nc2oc(-c3cccc(OCC[18F])c3)cc2cn1[C@H]1C[C@H](O)[C@@H](CO)O1
Drug uptake [7]: 1.3 %ID | Drug uptake [8]: 0.1 | Drug uptake [9]: 0.1 | Drug uptake [10]: 0.1 %ID | Drug uptake [11]: 1.1 | Drug uptake [12]: 27.2 %ID | Drug uptake [13]: 0.9 | Drug uptake [14]: 0 %ID | logD [15]: 1.24 | Drug uptake [16]: 4.4 %ID | Drug uptake [17]: 0.6% | Drug uptake [18]: 0 %ID | Drug uptake [19]: 1.2 %ID | Drug uptake [20]: 0 | Drug uptake [21]: 29.5 %ID | Drug uptake [22]: 9 | Drug uptake [23]: 0.9 %ID | Drug uptake [24]: 0 | Drug uptake [25]: 5.7 %ID | Drug uptake [26]: 60.5 %ID | uptake ratio at 3 h [27]: 4.5 | Drug uptake [28]: 6.2 %ID | Drug uptake [29]: 24.4 %ID | Drug uptake [30]: 0.3 %ID | Drug uptake [31]: 3.8 %ID | Drug uptake [32]: 1.4 | Drug uptake [33]: 0 %ID | Drug uptake [34]: 20.7 %ID | Drug uptake [35]: 0.4 %ID | Drug uptake [36]: 0.6 | Drug uptake [37]: 3.9 | Drug uptake [38]: 0 | Drug uptake [39]: 2.29% | Drug uptake [40]: 0.7 | Drug uptake [41]: 15.5 %ID | Drug uptake [42]: 0.1 | Drug uptake [43]: 0.7 | Drug uptake [44]: 0.1 %ID
